Our source for the log2FC, Activity and ΔTm values is ChEMBL document CHEMBL4020827, “Targeting Multiple Effector Pathways in Pancreatic Ductal Adenocarcinoma with a G-Quadruplex-Binding Small Molecule” (J Med Chem, 2018).

Series [1] concerns MIA PaCa-2. Nature of the series: Effect on PCK2 gene expression in human MIAPaCa2 cells at 400 nM after 6 hrs by RNA sequence analysis relative to control. The format is functional.
The subject of a further series is Mus musculus. The experiment in a line: Nephrotoxicity in CD-1 nude mouse xenografted with human MIAPaCa2 cells at 15 mg/kg, iv administered twice weekly for 4 weeks by hematoxylin and eosin staining based assay. The format is toxicity, organism-based. The note with it: in vivo, 672 h. For orientation: In xenograft studies the graft and the host belong to different species.

For series [2], the system named is MIA PaCa-2. The experiment in a line: Effect on PRDM16 gene expression in human MIAPaCa2 cells at 400 nM after 24 hrs by RNA sequence analysis relative to control. It is filed as functional.
The subject of series [3] is MIA PaCa-2. The experiment in a line: Effect on SHC2 gene expression in human MIAPaCa2 cells at 400 nM after 24 hrs by RNA sequence analysis relative to control. The format is functional. The gist of the method: (§1)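 RNA-seq: cells seeded overnight in 60 mm plates (PANC-1 0.35 x 10^6, MIA PaCa-2 1.5 x 10^6 cells/well), then exposed to 400 nM compound for 6 or 24 h against untreated controls. Cell lines mycoplasma-free by RNA-capture ELISA and STR-profiled. Differentially expressed genes called at FDR < 0.1.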

Series [4] has as its system PANC-1. Nature of the series: Effect on PLXNA1 gene expression in human PANC1 cells at 400 nM after 24 hrs by RNA sequence analysis relative to control. The format is functional.
Series [5] relates to MIA PaCa-2. Nature of the series: Effect on TEAD2 gene expression in human MIAPaCa2 cells at 400 nM after 6 hrs by RNA sequence analysis relative to control. The format is functional. The gist of the method:
as §1

The test system of series [6] is PANC-1. Nature of the series: Effect on PRKCZ gene expression in human PANC1 cells at 400 nM after 6 hrs by RNA sequence analysis relative to control. The format is functional. In short, it runs like this:
as §1

The subject of series [7] is MIA PaCa-2. The experiment in a line: Antitumor activity against human MIAPaCa2 cells xenografted in CD-1 nude mouse assessed as change in tumor volume at 10 mg/kg, iv administered twice weekly for 4 weeks measured on day 62 relative to control. It is filed as functional. The gist of the method: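 Female CD-1 nude mice (2-3 months, 20−25 g) given 5 x 10^6 MIA PaCa-2 cells subcutaneously in right flank with Matrigel; dosing began once tumors were established (approx. 13 days, mean 0.05 cm3). Eight mice/group, IV in saline twice weekly for 28 days (8 doses) against a saline group. Tumors measured by calliper (length × width × height × π/6), with body weight. Student's t test.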

Series [8] relates to PANC-1. The experiment in a line: Effect on PFKFB4 gene expression in human PANC1 cells at 400 nM after 6 hrs by RNA sequence analysis relative to control. It is filed as functional.
The subject of series [9] is PANC-1. The experiment in a line: Effect on CTBP1 gene expression in human PANC1 cells at 400 nM after 6 hrs by RNA sequence analysis relative to control. The format is functional. In short, it runs like this: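 PANC-1 (0.35 x 10^6) or MIA PaCa-2 (1.5 x 10^6) cells seeded overnight in 60 mm plates, then exposed to 400 nM compound for 6 or 24 h; untreated cells as controls. Cells were mycoplasma-free and STR-certified. Differential expression by RNA-seq, called at FDR < 0.1.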

For series [10], the system named is PANC-1. The experiment in a line: Effect on PIK3R3 gene expression in human PANC1 cells at 400 nM after 6 hrs by RNA sequence analysis relative to control. It is filed as functional.
The subject of series [11] is MIA PaCa-2. The experiment in a line: Effect on PLXNA1 gene expression in human MIAPaCa2 cells at 400 nM after 6 hrs by RNA sequence analysis relative to control. It is filed as functional.
A short description of series [12]: Binding affinity to 5'-FAM/3'-TAMRA labeled HSP90B promoter G-quadruplex DNA (unknown origin) assessed as change in melting temperature at 1 uM by FRET assay. In short, it runs like this: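 FRET melting with FAM/TAMRA dual-labelled oligonucleotides at 400 nM, annealed at 95 °C for 10 min in 60 mM potassium cacodylate pH 7.4 and slowly cooled. Ligand final 1 μM; solution contains 50 mM K+. Fluorescence read every 0.5 °C over 30–100 °C with 30 s hold, excitation 450–495 nm and emission 515–545 nm. ΔTm from curve fitting, triplicate measurements.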

In general, ΔTm refers to the change in melting temperature against a reference sample.

With `O=C1c2ccc3c4c(c(NCCN5CCCC5)cc(c24)C(=O)N1CCCN1CCOCC1)C(=O)N(CCCN1CCOCC1)C3=O`, the log2FC is 0.26 in the series with MIA PaCa-2 [1]; -3.39 with MIA PaCa-2 [2]; -1.96 in the series with MIA PaCa-2 [3]; -1.5 in the series with PANC-1 [4]; -0.65 with MIA PaCa-2 [5]; -1.44 in the series with PANC-1 [6]. The log2FC with PANC-1 [8] is given as -0.57; with PANC-1 [9] it was -0.66; in the series on PANC-1 [10] it was -0.16; in the series with MIA PaCa-2 [11] it was -0.98. Moreover, the Activity entry in the series with Mus musculus was “Non-Toxic”; with MIA PaCa-2 [7] it was -51.7%. Moreover, the ΔTm in series [12] was determined as 12.7 °C.
